Most compounds without a hit are left out; they make up all but 1.8% or so of the library.
M4 antag = antagonists of human muscarinic M4 receptor (CHRM4). CHO-hM4 cells, ACh EC80, Fluo-8 calcium fluorescence. 360,000 tested, 0.73% active. inhibition, % at 3 µM. P08173;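 active = inhibition above its plate's cutoff, the mean inhibition of sample wells plus 3 SD, cut at about 27% in these data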;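 also: 0% = acetylcholine EC80 with DMSO and 100% = DMSO without agonist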
CHRM5 agonist = agonists of human muscarinic M5 receptor (CHRM5) | CHO-K1 hM5 cells, Fluo-8 calcium fluorescence; 0% DMSO wells, 100% maximal acetylcholine response | P08912 | 360,000 tested, 0.19% active | activation, % at 3 µM;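 active = activation above the run's mean over test compounds plus 3 SD, cut at about 23% in these data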;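 also: signal is peak over basal fluorescence ratio across the kinetic read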
Target sequence (P08912 whole entry, looked up): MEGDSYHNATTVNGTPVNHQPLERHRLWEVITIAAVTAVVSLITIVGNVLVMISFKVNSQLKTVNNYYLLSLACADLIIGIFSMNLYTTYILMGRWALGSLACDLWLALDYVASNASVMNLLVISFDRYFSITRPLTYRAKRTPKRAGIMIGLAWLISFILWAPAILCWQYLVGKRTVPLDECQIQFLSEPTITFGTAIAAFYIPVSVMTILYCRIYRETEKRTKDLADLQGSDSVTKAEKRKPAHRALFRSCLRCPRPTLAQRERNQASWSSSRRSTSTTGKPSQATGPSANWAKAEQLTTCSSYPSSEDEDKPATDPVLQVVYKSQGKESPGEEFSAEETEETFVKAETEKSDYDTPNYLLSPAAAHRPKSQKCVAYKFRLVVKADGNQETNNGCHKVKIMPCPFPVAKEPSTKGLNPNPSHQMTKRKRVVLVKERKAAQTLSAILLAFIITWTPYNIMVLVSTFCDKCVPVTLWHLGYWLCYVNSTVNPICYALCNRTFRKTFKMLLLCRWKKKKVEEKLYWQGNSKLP
CHRM5 PAM = positive allosteric modulators of human muscarinic M5 receptor; P08912; CHO-K1 hM5, Fluo-8 calcium, ACh EC20 PAM; 0% = ACh EC20, 100% = ACh EC100; activation, % at 3 µM; 360,000 tested, 0.3% active; AID 624038;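 active = activation above the run cutoff, the mean activation of all test compounds plus 3 SD, cut at about 18% in these data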
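Test system: CHO-K1 hM5 cells / Doses: single-point, 3 µM nominal / Times: Post-acetylcholine fluorescence recording 140 s / Technique: Fluo-8 calcium fluorescence / Measure: Max/basal fluorescence ratio as % of EC20–EC100 ACh window / Benchmarks: low control EC20 acetylcholine (0%), high control EC100 acetylcholine (100%) / Replicates: one well per compound, no replicates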
CHRM4 agonist = agonists of human muscarinic M4 receptor (CHRM4); P08173; CHO-K1 hM4/Gqi5, Fluo-8 calcium fluorescence; vehicle 0%, full acetylcholine response 100%; activation, % at 3 µM; 360,000 tested, 0.14% active; AID 624127;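 active = activation above the run mean over all test wells plus 3 SD, cut at about 32% in these data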;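 also: peak over basal fluorescence ratio per well then scaled between controls; 0% = DMSO wells and 100% = acetylcholine at EC100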
M4 PAM = potentiates acetylcholine response at human M4 receptor | CHO-K1 hM4/Gqi5, Fluo-8 calcium fluorescence, ACh EC20; 0% = ACh EC20, 100% = maximal ACh | activation, % at 3 µM | 360,000 tested, 0.4% active;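 active = activation above its plate's cutoff, the mean activation of sample wells plus 3 SD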
CHRM5 antagonist = CHRM5 antagonism in calcium assay; P08912; CHO-hM5 cells, Fluo-8 calcium fluorescence, ACh EC80; inhibition, % at 3 µM; 360,000 tested, 0.59% active; AID 624040;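 active = inhibition above a per-plate cutoff, the mean of that plate's test compounds plus 3 SD, cut at about 27% in these data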;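 also: 0% = acetylcholine EC80 with DMSO and 100% = DMSO without agonist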
Starred values were filed as active, the others as inactive; ! = a repeat was not active.

SMILES	M4 antag	CHRM5 agonist	CHRM5 PAM	CHRM4 agonist	M4 PAM	CHRM5 antagonist
O=c1nc(SCc2ccccc2Cl)nc(-c2ccc(Cl)cc2)[nH]1	-4	2	1	0	-3	-6
CN(CCC#N)C(=O)c1cc2c(s1)-c1ccccc1SC2	-6	-3	-1	2	4	7
C=CCC(O)(CCN1CCCCC1)c1ccccc1 (stereo unspecified)	33*	-10	-15	0	-24	46*
CC(C)Cc1ccc(C(C)NC(=O)c2ccc(=O)[nH]c2)cc1 (stereo unspecified)	9	25*	-13	22	-15	10
O=C(O)c1cnn(-c2ccccc2)c1-c1ccccc1	-7	2	19*	0	4	-19
CNC(=O)c1ccc(NC(=O)C2CCN(c3ncnc4sc(C)c(C)c34)CC2)cc1	70*	-1	-12	72*	9	19
Cc1ccc(C(C(=O)NC2CCCCC2)N2CCCC2)cc1 (stereo unspecified)	3	-11	-13	0	-10	-2
CC(C)NC(=O)c1ccc(CN2CCC(Cc3ccccc3)CC2)cc1	67*	-23	-24	1	-16	6
COc1ccc(CC(=O)Nc2nc(-c3ccc(OC)c(OC)c3)cs2)cc1OC	-14	23*	-12	25	-1	-1
Cc1cc(=O)oc2cc(OC(=O)c3ccccc3)ccc12	3	0	-1	1	3	7
O=C1C(=O)N(CCN2CCOCC2)C(c2ccncc2)/C1=C(/O)c1ccc2c(c1)OCO2 (stereo unspecified)	6	1	0	1	4	-4
CCOc1ccccc1NC(=O)CCN1CCN(S(=O)(=O)c2ccc(Br)cc2)CC1	3	7	-1	6	16*	-4
COc1cc(CNCCc2ccccc2)cc(Cl)c1OCc1ccccc1	27*	5	3	21	-15	4
COc1cccc(C2CC(=O)N3CN(c4ccccc4F)CSC3=C2C#N)c1 (stereo unspecified)	4	3	-4	0	-3	3
CC(=O)N1CCOc2ccc(S(=O)(=O)NC[C@H]3O[C@@H](n4ccc(=O)[nH]c4=O)[C@H](O)[C@@H]3O)cc21	2	0	2	0	-4	-3
CC(C)N(C)C(=O)c1ccc(OC2CCN(CCc3ccccc3)CC2)cc1	6	-18	-4	2	-30	3
CCOc1ccc(CCN2C(=S)N([C@@H](Cc3ccc(O)cc3)CN3CCC[C@@H]3CN3C(=S)NC[C@@H]3Cc3ccccc3)C[C@@H]2CC(C)C)cc1	-3	-1	0	0	-2	-1
COc1ccc(/C=C2\SC(=S)NC2=O)cc1OS(=O)(=O)c1ccc(NC(C)=O)cc1	-7	2	-8	3	1	11
C=CCC(NC(=O)c1ccc(C#N)cc1)C(=O)NCCC (stereo unspecified)	-8	1	19*	1	2	-2
CC(OC(=O)CNC(=O)c1cccs1)C(=O)Nc1ccc(S(N)(=O)=O)cc1 (stereo unspecified)	3	0	2	1	2	7
COCCNc1nnc(SCC(=O)NNC(=O)c2ccccc2)s1	-13	-6	1	4	19*	-13
Cn1c(=O)[nH]c(=O)c2c1nc(CN1CCN(c3ccccc3F)CC1)n2CCCc1ccccc1	-15	0	-1	0	22*	-8
O=C1CN(c2ccccc2)C(=S)N1C(=O)c1ccc(Br)cc1	-2	1	2	0	-4	9
COc1cccc(N2CCN(C(=O)c3cc4c(=O)n(Cc5ccccc5)ccc4nc3C)CC2)c1	-7	-3	-3	9	-4	16
Cc1sc2ncnc(N/N=C/c3ccccc3O)c2c1C	-20	0	0	1	30*	-3
SMILES	M4 antag	CHRM5 agonist	CHRM5 PAM	CHRM4 agonist	M4 PAM	CHRM5 antagonist
Cc1ccccc1N(CC(=O)N1CCc2ccccc2C1)S(C)(=O)=O	-2	-6	9	1	2	1
CCCCc1nnc(NC(=O)C23CC4CC(CC(NC(C)=O)(C4)C2)C3)s1	11	-3	-11	1	-4	33*
COc1cc(NS(=O)(=O)c2ccc(NC(=O)CCC(=O)O)cc2)nc(OC)n1	2	0	-1	0	-4	8
CCN(Cc1ccc(OC)c(F)c1)C(C)C(=O)Nc1ccc(S(=O)(=O)N2CCCC2)cc1 (stereo unspecified)	-3	-1	-1	0	-8	-3
O=C(O)c1ccccc1-c1ccc(/C=C/c2cc(C(F)(F)F)[nH]c(=O)n2)o1	1	44*	-7	10	-7	9
O=C(C1CCN(c2ccc(N3CCOCC3)nn2)CC1)N1CCc2ccccc2C1	46*	-1	1	1	-17	3
CCCCc1nc(Cl)c(CO)n1Cc1ccc(-c2ccccc2-c2nnn[nH]2)cc1	-6	33*	-14	0	2	2
CCOC(=O)C1=C(O)C(=O)N(Cc2cccnc2)C1c1ccc(OC)cc1 (stereo unspecified)	-9	1	8	1	7	-4
CCC1CCCCN1C(=O)C(=O)c1cn(CC(=O)N(CC)CC)c2ccccc12 (stereo unspecified)	1	-4	-2	0	-6	9
CCN(CC)CCNC(=O)Cn1nc(-c2ccccc2)c2ccccc2c1=O	-1	-10	-4	0	-3	8
CCOC(=O)c1c(NC(=O)C(C)N2CCN(C(=O)c3ccco3)CC2)sc2c1CCCC2 (stereo unspecified)	49*	27*	6	41*	-32	-9
COc1ccc(/C=C(/NC(=O)c2ccco2)C(=O)NCc2ccco2)cc1OC	-10	-3	-7	-2	26*	17
COc1ccc(N(CC(=O)NC2CCCCC2)C(=O)c2ccc(C)s2)cc1OC	-3	-1	18	1	-11	2
CCNc1nnc(CCn2nc(C)c(Br)c2C)s1	2	-1	24*	2	11	-17
O=C(O)c1cccc2c1C(=O)N(Cc1ccncc1)C2	20	0	5	1	32*	-1
CC(=O)c1sc(Nc2ccccc2)nc1C	-3	-7	5	0	-3	4
CC(C)NC(=O)N1c2ccccc2Sc2ccccc21	21	-10	-7	-1	-14	7
COc1ccc(-c2cc(C(=O)N3CCN(c4ccccn4)CC3)c3ccccc3n2)cc1	27*	2	-17	16	-26	25
COc1ccc(C2=CC(=O)C[C@H](c3ccc(Cl)cc3)C2)cc1	-9	-6	-8	0	1	12
Cc1cc(=O)[nH]c(SCC(=O)c2ccccc2)c1C#N	-11	3	6	2	34*	-5

Assay outcomes: PubChem, The Scripps Research Institute Molecular Screening Center
